Measurements pooled from the literature.
Compare with care: the assays were run in different laboratories. pIC50: −log10 of the molar value.

| Structure (SMILES) | cell line | read-out | technique | time | pIC50 |
| --- | --- | --- | --- | --- | --- |
| COc1ccc2c(C(=O)C(=O)NCCc3c[nH]c4ccccc34)c[nH]c2c1 | C4-2 | cell growth or viability | MTT |  | < 4.00 |
| CC(C)(C=O)Cc1cc(C(C)(C)C)c(O)c(C(C)(C)C)c1 | HN-6 | cell growth or viability |  | 72 h | < 4.70 |
| CC(C)(C)C1=CC(=NNc2ccc(C#N)cc2)C=C(C(C)(C)C)C1=O | human Fibroblast | cell growth or viability | resazurin | 24 h | < 4.00 |
| NCCc1ccc(O)c(O)c1 | HN-6 | cell growth or viability |  | 72 h | < 4.70 |
| CC(C)C[C@H](NC(=O)[C@H](Cc1ccccc1)NC(=O)c1cnccn1)B(O)O | A2058 | cell growth or viability | ATP luminescence |  | 7.89 |
| COc1cccc2c1C(=O)c1c(O)c3c(c(O)c1C2=O)C[C@@](O)(C(=O)CO)C[C@@H]3O[C@H]1C[C@H](N)[C@H](O)[C@H](C)O1 | A2058 | cell growth or viability | WST-1 | 72 h | 7.40 |
| O=C(c1cc(Cc2n[nH]c(=O)c3ccccc23)ccc1F)N1CCN(C(=O)C2CC2)CC1 | KATO III | colony formation |  |  | 5.61 |
| COC(=O)CN=c1scc(-c2ccccc2)n1-c1ccccc1 | Panc 02.03 | cell growth or viability | MTT | 72 h | 4.09 |
| C=C(C)C(=O)Nc1ccc(-c2c(-c3ccc(Oc4nccc(C)n4)c(F)c3)c3c(N)ncnc3n2C)cc1 | KATO III | cell growth or viability | ATP luminescence | 96 h | 8.89 |
| COc1ccc2[nH]cc(C(=O)C(=O)CCCc3c[nH]c4ccccc34)c2c1 | C4-2 | cell growth or viability | MTT |  | < 4.00 |
| Cc1c[nH]c(/C=C2\C(=O)Nc3ccccc32)c1CCC(=O)O | RT-112 | cell growth or viability | MTT | 5 days | 5.22 |
| C(=C\c1c[nH]c2ccccc12)/c1ccc2ccccc2n1 | MDA-MB-468 | cell growth or viability | MTT |  | 4.96 |
| CC1(C)[C@@H](O)CC[C@]2(C)[C@H]3C(=O)C=C4[C@@H]5C[C@@](C)(C(=O)O)CC[C@]5(C)CC[C@@]4(C)[C@]3(C)CC[C@@H]12 | SGC-7901 | cell growth or viability | MTT | 48 h | 4.99 |
| Clc1ccc(N2CCN(Cc3c[nH]c4ncccc34)CC2)cc1 | HN-6 | cell growth or viability |  | 72 h | < 4.70 |
| COc1c(O)cc2c(c1O)C(=O)c1c(cc(C)c(O)c1OC)C2=O | HK-2 | cell growth or viability | MTT | 24 h | < 3.30 |
| COc1ccc(-c2nc(C(=O)Nc3nnc(-c4cc5ccccc5[nH]4)s3)cc3c2[nH]c2ccccc23)cc1 | BEAS-2B | cell growth or viability | MTT | 72 h | 4.15 |
| CC(C)C(=O)SCCCCCCC(=O)Nc1nc(-c2ccccc2)cs1 | HN-6 | cell growth or viability |  | 72 h | 5.23 |
| COC(C)(C)CCC[C@](C)(O)[C@H]1CC[C@]2(C)[C@@H]1[C@H](O)C[C@@H]1[C@@]3(C)CC[C@H](O)C(C)(C)[C@@H]3CC[C@]12C | BEAS-2B | cell growth or viability | MTT | 72 h | 4.61 |
| COc1cc2nc(N3CCN(C(=O)c4ccco4)[C@H]4CCCC[C@H]43)nc(N)c2cc1OC (racemic) | HN-6 | cell growth or viability |  | 72 h | 4.81 |

| Structure (SMILES) | cell line | read-out | technique | time | pIC50 |
| --- | --- | --- | --- | --- | --- |
| CS(=O)(=Nc1ccc(Br)cc1)c1c[nH]c2ccccc12 (centres unmarked) | C4-2 | cell growth or viability | MTT | 48 h | < 4.40 |
| Clc1ccc2c(c1)N=C(N1CCNCC1)c1ccccc1N2 | HN-6 | cell growth or viability |  | 72 h | < 4.70 |
| Cc1ccc(C(=O)Nc2ccc(Oc3cc4cnn(C)c4cc3-c3cn[nH]c3)c(F)c2)c(=O)n1-c1ccc(F)cc1 | KATO III | cell growth or viability | ATP luminescence |  | 6.45 |
| Nc1ncnc2c1ncn2[C@@H]1O[C@H](CO)[C@@H](O)[C@@H]1O | HN-6 | cell growth or viability |  | 72 h | < 4.70 |
| COc1cccc2c1C(=O)c1c(O)c3c(c(O)c1C2=O)C[C@@](O)(C(=O)CO)C[C@@H]3O[C@H]1C[C@H](N)[C@H](O)[C@H](C)O1 | SGC-7901 | cell growth or viability | MTT | 48 h | 6.89 |
| O=C(O)c1cc(O)c2c(c1)C(=O)c1cccc(O)c1C2=O | HK-2 | cell growth or viability | MTT | 24 h | 3.68 |
| COc1cc(Nc2nccc(-c3cnn4nc(OC)ccc34)n2)cc(C(F)(F)F)c1 | RERF-LC-Ad2 | cell growth or viability | ATP luminescence |  | 6.44 |
| Nc1ccc(Cl)c[n+]1[Pt-2]([Cl])([Cl])[n+]1cc(Cl)ccc1N | BEAS-2B | cell growth or viability | MTT | 48 h | 5.20 |
| O=C(CNC(=O)c1cccc2ccccc12)Nc1ccccc1Oc1ccc(O)cc1 | SK-N-DZ | cell growth or viability |  |  | 6.33 |
| CC(C)(C)C1=CC(=NNC(=O)c2cccnc2)C=C(C(C)(C)C)C1=O | human Fibroblast | cell growth or viability | resazurin | 24 h | < 4.00 |
| CCN1C(=O)N(c2c(F)c(OC)cc(OC)c2F)Cc2cnc3[nH]c(CN4CCOCC4)cc3c21 | RT-112 | cell growth or viability | ATP luminescence | 96 h | 8.28 |
| COC(=O)CN=c1scc(-c2ccccc2)n1-c1ccccc1[N+](=O)[O-] | Panc 02.03 | cell growth or viability | MTT | 72 h | < 4.00 |
| Cc1cc(O)c2c(c1)C(=O)c1cccc(O)c1C2=O | HK-2 | cell growth or viability | MTT | 24 h | < 3.30 |
| O=C(O)CCCc1ccccc1 | BCPAP | cell growth or viability | MTT | 72 h | < 4.30 |
| Nc1c2c(nc3ccccc13)CCCC2O (centres unmarked) | HN-6 | cell growth or viability |  | 72 h | < 4.70 |
| O=C1NC(=NCc2cccs2)S/C1=C\c1ccc2ncccc2c1 | LOX IMVI | cell growth or viability |  |  | 5.36 |
| COc1ccc(Oc2ccccc2NC(=O)CNC(=O)c2cccc3ccccc23)cc1 | SK-N-DZ | cell growth or viability |  |  | 6.57 |
| CCN1CCN(c2ccc(Nc3cc(N(C)C(=O)Nc4c(Cl)c(OC)cc(OC)c4Cl)ncn3)cc2)CC1 | KATO III | cell growth or viability | ATP luminescence | 96 h | 8.65 |
| CCCCC/C=C\C/C=C\C/C=C\C/C=C\CCCC(=O)C(F)(F)F | MEL-JUSO | cell growth or viability | MTS | 72 h | 4.64 |
